We go through 19 compounds from ChEMBL document CHEMBL1130075, “(2-Methyl-5-(methylsulfonyl)benzoyl)guanidine Na+/H+ antiporter inhibitors” (J Med Chem, 1997).

The test deals with Sodium/hydrogen exchanger (Oryctolagus cuniculus, UniProt P23791+P50482+P26432). The test can be described thus: Inhibition of 5-N-(ethyl isopropyl)-amiloride[EIPA]-sensitive Na+ uptake into acidified rabbit erythrocytes. It is filed as functional. An outline of the steps:
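Rabbit blood (heparinized) red cells, washed, acidified in pH 6.2 KCl buffer with ouabain, 10 min 37 °C; internal pH clamped with 200 μM DIDS and 1 mM acetazolamide, 30 min 37 °C. Uptake 5 min at 37 °C in pH 8.0 buffer with 10 mM NaCl plus ²²Na tracer, 1% DMSO. Triplicates; counts with 10 μM EIPA subtracted; IC50 by nonlinear fit.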
For orientation: IC50 means the concentration needed to halve the response being measured. In turn, `CCCSc1cc(C)c(C(=O)N=C(N)N)cc1S(C)(=O)=O` registered an IC50 of 6.8 nM.
To `CCCc1cc(C)c(C(=O)N=C(N)N)cc1S(C)(=O)=O` belongs 5.7 nM.
To `Cc1cc(-c2ccco2)c(S(C)(=O)=O)cc1C(=O)N=C(N)N` belongs 16 nM.
Compound `CS(=O)(=O)c1cc(C(=O)N=C(N)N)ccc1-n1cccn1` registered an IC50 of 160 nM.
Under `CS(=O)(=O)c1cc(C(=O)N=C(N)N)ccc1C(F)(F)F` stands 140 nM.
To `CCCCCc1cc(C)c(C(=O)N=C(N)N)cc1S(C)(=O)=O` belongs 27 nM; to `CS(=O)(=O)c1cc(C(=O)N=C(N)N)ccc1C1CCCCC1`, 340 nM.
Under `CCc1cc(C)c(C(=O)N=C(N)N)cc1S(C)(=O)=O` stands 4.8 nM; under `Cc1cc(-n2ccc(=O)cc2)c(S(C)(=O)=O)cc1C(=O)N=C(N)N`, 75 nM.
`COc1cc(Cl)c(C(=O)N=C(N)N)cc1S(C)(=O)=O` yielded an IC50 of 40 nM.
To `Cc1cc(Br)c(S(C)(=O)=O)cc1C(=O)N=C(N)N` belongs 12 nM; to `CS(=O)(=O)c1cc(C(=O)N=C(N)N)c(Cl)cc1Nc1ncccn1`, 49 nM.
To `CS(=O)(=O)c1cc(C(=O)N=C(N)N)ccc1Oc1cncc(Cl)c1` belongs 75 nM.
To `Cc1cc(C2CCCCC2)c(S(C)(=O)=O)cc1C(=O)N=C(N)N` belongs 22 nM; to `Cc1cc(SC(C)C)c(S(C)(=O)=O)cc1C(=O)N=C(N)N`, 12 nM; to `Cc1cc(C(C)C)c(S(C)(=O)=O)cc1C(=O)N=C(N)N`, 2 nM.
Compound `Cc1cc(N2CCN(c3ncccn3)CC2)c(S(C)(=O)=O)cc1C(=O)N=C(N)N` displayed an IC50 of 27 nM.
To `CC(C)c1ccc(C(=O)N=C(N)N)cc1S(C)(=O)=O` [CARIPORIDE] belongs 26 nM; to `Cc1cc(-n2cccc2)c(S(C)(=O)=O)cc1C(=O)N=C(N)N` [ENIPORIDE], 8 nM.
